PPC-1+TRAIL kill: compounds killing PPC-1 cancer cells with TRAIL present, primary screen, TRAIL potentiator project, ATPLite luminescence, uHTS. cell killing (% activity), % at 4 µM or 5 µM. 220,000 compounds, 0.41% hits. PPC-1 cells + TRAIL, ATPLite viability luminescence. AID 1443, 2008;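 active = cell killing above 50% in the first pass at 4 µM, then a duplicate retest at 5 µM averaging 50% or more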
FLuc stim CS: FLuc activators, initial screening, artefact control for FLuc-dependent activation tests, biochemical, ATPlite luminescence; Luciferin 4-monooxygenase (Photinus pyralis), P08659; ATPlite luciferase biochemical, 10 min; 0 = ATP-free wells, 1 = DMSO control; activation factor at 10 µM; 200,000 tested, under 10 active;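 active = luciferase activation factor, scaled between plate controls, of at least 2 with compound at 10 µM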
Target sequence (P08659 whole entry, looked up): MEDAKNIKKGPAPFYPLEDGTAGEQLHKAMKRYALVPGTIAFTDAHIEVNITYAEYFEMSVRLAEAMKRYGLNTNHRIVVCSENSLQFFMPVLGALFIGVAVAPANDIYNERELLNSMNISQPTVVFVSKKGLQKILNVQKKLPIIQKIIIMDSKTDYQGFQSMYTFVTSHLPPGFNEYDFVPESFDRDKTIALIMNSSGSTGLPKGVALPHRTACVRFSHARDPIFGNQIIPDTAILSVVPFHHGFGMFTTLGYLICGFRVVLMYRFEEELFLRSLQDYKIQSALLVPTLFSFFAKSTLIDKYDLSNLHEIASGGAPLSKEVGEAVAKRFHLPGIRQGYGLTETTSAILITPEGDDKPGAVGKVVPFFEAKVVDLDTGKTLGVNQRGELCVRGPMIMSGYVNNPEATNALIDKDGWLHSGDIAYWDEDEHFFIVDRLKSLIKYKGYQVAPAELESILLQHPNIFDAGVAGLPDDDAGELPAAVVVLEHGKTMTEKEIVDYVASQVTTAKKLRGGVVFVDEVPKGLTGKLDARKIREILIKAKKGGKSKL
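Material: luciferase plus luciferin reagent, cell-free. Medium: PBS buffer for ATP. Also added: ATP substrate, dispensed from a 10.24 µM working solution in PBS. Doses: test compounds dosed from 2 mM stocks in 100% DMSO. Incubation: 10 min post-reagent at room temperature. Technique: light output (luminescence). Read-out basis: luminescence gain marking luciferase activators.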
FLuc inh counter: firefly luciferase enzyme inhibitors, primary screen, artefact control for luciferase-based inhibitor screens, biochemical, luminescence, ATPLite; Luciferin 4-monooxygenase (Photinus pyralis), P08659; 10 min; inhibition, % at 10 µM; 200,000 compounds, 1.5% hits; AID 1006, 2008;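 active = inhibition above about 50% when tested at 10 µM, limit read from the data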
TRAIL sens C8: viability loss with TRAIL in NB7+C8 cells, primary screen, TRAIL sensitizer project, cell-based, ATPlite luminescence | inhibition (viability loss, TRAIL sensitization), % at 10 µM | 360,000 compounds, 1% hits | AID 624354, 2012;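 active = compounds causing at least 50% loss of cell viability in the single-dose screen, relative to plate controls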
Hits are given with their value; . = inactive; / = no result given; ! = not confirmed by another sample. Hits are enriched below; roughly 1.6% of the tested compounds scored in any of these assays.

SMILES	PPC-1+TRAIL kill	FLuc stim CS	FLuc inh counter	TRAIL sens C8
CC1CCc2cc(F)ccc2N1C(=O)CCl (configuration not stated)	.	.	.	94.0
Cn1c(NCc2ccccc2)nc2cc(-c3ccccc3)sc2c1=O	/	/	/	.
Cc1cc(C)c2sc(N(CCCN(C)C)C(=O)c3ccc(S(=O)(=O)N4CCCc5ccccc54)cc3)nc2c1	/	/	/	74.4
O=C(COc1ccc(-c2ccccc2)cc1)N/N=C/c1cc(O)ccc1Br	.	.	.	.
COc1ccc(-c2csc(NC(=O)C3CC(=O)N(Cc4ccco4)C3)n2)cc1 (configuration not stated)	.	.	.	.
Cc1ccc(-n2c(C)cc(C(=O)CSc3nncs3)c2C)cc1	.	.	53.7	.
CCOC(=O)C1=C(C)NC(=O)NC1c1ccccc1OCc1c(F)cccc1Cl (configuration not stated)	.	.	.	.
CCOC(=O)c1ccc(CC2SC(N)=NC2=O)cc1 (configuration not stated)	/	/	/	.
CC1CCCC(C)N1C(=O)COC(=O)c1cc(F)c(F)cc1Cl (configuration not stated)	/	/	/	.
COc1ccccc1-c1c(C)nn2c(-c3ccccc3)cc(C)nc12	.	/	/	.
C[C@H](CO)N1C[C@H](C)[C@@H](CN(C)C(=O)Nc2ccc3c(c2)OCO3)Oc2ccc(NC(=O)Cn3cnnn3)cc2C1=O	/	/	/	.
N#Cc1c(/N=C/c2ccc(Br)s2)sc2c1CCC2	.	.	.	.
C/C(=N/NC(=O)c1ccc(Br)o1)c1cccs1	/	/	/	.
Cc1ccc(C2=NN=C(NC(=O)CSc3nncn3C)SC2)cc1	.	.	86	.
Cc1ccccc1CS(=O)(=O)Cc1ccc(C(=O)NCCCN2CCOCC2)o1	.	.	.	.
Cc1cc(-c2ccccc2)nc(N/N=C/c2ccccc2)n1	/	/	/	65
O=C(Nc1nccs1)c1ccc(-c2ccc(F)cc2)o1	.	.	78	54
Nc1nc(F)nc2c1ncn2[C@@H]1O[C@H](CO)[C@@H](O)[C@H]1O	/	/	/	57
COc1ccc2c(c1)CC/C(=C\C=C\c1ccccc1OC)C2=O	.	.	52	.
CN(C)c1ccc(NC(=O)COC(=O)CCC(=O)c2ccc(F)cc2)cc1	.	.	50.9	.
Cc1ccc(NC(=O)CCNCc2ccco2)cc1S(=O)(=O)N(C)C	.	.	79.0	.
C=C1CC2(OC1=O)c1ccccc1CCc1ccccc12	/	/	/	91
CCOCCCNC(=O)C(c1ccc(Cl)cc1)N1CCN(c2ccccc2)CC1 (configuration not stated)	.	.	.	.
Cc1cc(C(F)(F)F)c(C#N)c(SCC(=O)Nc2nc3ccccc3s2)n1	.	.	.	.
Cc1sc(N)nc1-c1ccc2c(c1)OCCO2	/	/	/	.
SMILES	PPC-1+TRAIL kill	FLuc stim CS	FLuc inh counter	TRAIL sens C8
CCCCCc1c(C)nc(Nc2ccc(F)cc2)[nH]c1=O	.	.	.	.
Cc1nc2c(C(=O)Nc3ccc(N4CCCC(O)C4)cc3)snc2c(=O)[nH]1 (configuration not stated)	.	/	/	.
C(=NNc1ccc2ccccc2n1)c1ccccn1	/	/	/	87
Cc1ccc2[nH]c(O)c(N=Nc3nc4ccccc4s3)c2c1	.	/	/	.
Cc1nc2sc(-c3ccccc3)cc2c(=O)n1-n1cccc1	.	.	.	.
Cc1cc(C)nc(NC(=O)/C=C/c2ccccc2Cl)c1	.	.	.	.
Nc1nonc1-c1noc(COc2ccccc2Cl)n1	.	.	.	.
CCCNc1ncccc1C(N)=O	.	.	.	.
CN1CCN(C(=O)C2=NOC3(C2)C(=O)Nc2ccccc23)CC1 (configuration not stated)	/	/	/	52.1
CC(=O)Nc1cc2nn(-c3ccccc3)nc2cc1Cl	.	.	56	.
Cc1cc(C(=O)Nc2nc3c(s2)CCCC3)cs1	.	.	69.7	58.0
CCCc1[nH]n(-c2nc3ccccc3s2)c(=O)c1C=NCCCOC	.	/	/	.
Cc1nn(-c2ccccc2)c2nc(N)c(C#N)c(-c3ccc(F)cc3)c12	.	.	.	57.7
COc1ccc(Cl)cc1C(=O)O/N=C(\N)c1ccccn1	/	/	/	.
Cc1ccc(-c2ccc(OCC(=O)N3CCOCC3)cc2)cc1	.	.	.	.
CC(C)=CC(=O)Nc1ccc2c(c1)OCO2	.	.	51.1	.
CCc1nc(N)nc(N)c1-c1ccc(N(C)Cc2ccccc2)c([N+](=O)[O-])c1	/	/	/	69.7
CC(C)CN1CCN(Cc2nc(C(C)C)cs2)CC1CCO (configuration not stated)	.	.	.	.
CCOC(=O)C1CCN(C(=O)c2ccc3snnc3c2)CC1	.	.	.	.
Cc1ccc(-c2cc3nc4c(c(=O)n3[nH]2)CCCC4)cc1	/	/	/	60
O=C(O)c1cc(-c2ccc3c(c2)OCO3)nc2ccc(Br)cc12	.	.	72	.
COc1ccc(N2CCN(C3CC(=O)N(Cc4ccc(N5CCCC5=O)cc4)C3=O)CC2)cc1 (configuration not stated)	.	.	.	.
Cc1cc2cc(CCNC(=O)CC(C)C)c(=O)[nH]c2cc1C	.	.	.	/
C=Cc1ccc(Cn2c(C)c(C(=O)NCc3cccc(C(F)(F)F)c3)sc2=O)cc1	/	/	/	51
O=C1c2cccc3cccc(c23)C(=O)N1c1nccs1	.	.	.	.
SMILES	PPC-1+TRAIL kill	FLuc stim CS	FLuc inh counter	TRAIL sens C8
O=C(CCN1CCN(Cc2ccccc2)CC1)NNC(=O)Nc1cccc(Cl)c1	/	/	/	.
Cc1ccc(Nc2nc(CSc3nnc(-c4ccc(F)cc4)n3C)cs2)cc1	.	.	84	.
CN1CCN(Cc2nc3ccccc3c(=O)n2Cc2nc(-c3ccc4ccccc4c3)cs2)CC1	.	.	.	77!
Cc1ccc(N2C(=O)c3ccccc3C2=O)cc1Cl	.	.	.	.
COCCn1c(C)cc(C(=O)COC(=O)c2ccc[nH]c2=O)c1C	.	.	84	.
C/C(=N/NC(=O)c1ccco1)c1cccc(NC(=O)c2ccc(C)s2)c1	.	.	69.0	.
CC(=O)c1cn(Cc2ccccc2)c(=O)n(Cc2ccc(F)cc2)c1=O	.	.	79	.
CCOc1cc(CNCCc2ccc(S(N)(=O)=O)cc2)ccc1OCc1ccc(Cl)cc1	.	.	.	73
Cc1[nH]n(-c2ccccc2)c(=O)c1/C=N/NC(=O)c1ccc(O)cc1O	/	/	/	.
COc1ccc(C(C(=O)NC2CCCCC2)N(C(=O)CCl)c2cccc(Cl)c2)cc1 (configuration not stated)	59	.	.	96
O=C(Nc1ccccc1)Nc1ccc(C(=O)N2CCCC2)cc1	.	.	87	69
CCc1ccc2oc(-c3cc(N)ccc3Cl)nc2c1	.	.	56.5	47.0
C[C@H](NC(=O)c1nc[nH]c1C(=O)N[C@@H](Cc1ccccc1)C(=O)OCc1ccccc1)C(=O)OCc1ccccc1	/	/	/	.
CSc1nc(N)n2nc(-c3ccc(Cl)cc3)cc2n1	.	/	/	45
C/C(=N/OC(=O)c1c(F)cccc1F)c1nccs1	.	.	81	.
CCOC(=O)c1ccc(-c2ccc(C=O)o2)cc1	.	/	/	.
CCN(c1ccccc1)S(=O)(=O)c1ccc(C(=O)Nc2ccncc2)cc1	/	/	/	.
O=C(O)/C=C/c1cccc(NC(=O)c2ccc(Cl)cc2)c1	/	.	68	.
OCC1OC(n2cnc3c(NCc4ccccc4O)ncnc32)C(O)C1O (configuration not stated)	/	/	/	76
O=C(/C=C/c1ccc(Cl)cc1)c1ccc([N+](=O)[O-])o1	/	/	/	59.8

High-throughput results deposited in PubChem BioAssay by Sanford-Burnham Center for Chemical Genomics.
